Compound activity as filed in PubChem BioAssay.
Only some compounds are listed: those with a hit (about 1.7% of all), similar ones and a draw of the others.
RanGTP-Impb inh – disruptors of Ran-importin-beta complex formation – biochemical, FRET, CFP-Ran, YFP-importin-beta, homogeneous, primary screen; inhibition, % (concentration not given with the values); cell-free CFP-Ran/YFP-importin-beta FRET ratio; AID 2216; 1.1% of 300,000 active;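 active = more than half of the replicate wells show a fall in the fluorescence ratio signal beyond about 16%, limit read from the data, passing the limit was not always enough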
Runt-SMMHC FRET – inhibitors of human RUNX1 Runt domain binding to CBFb-SMMHC; Q01196+Q13951; Cerulean-Runt/Venus-CBFb-SMMHC FRET ratio 530/480, 1 h; inhibition, % at 20 µM; 0.74% of 220,000 active;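 active = mean inhibition across duplicate retests at 20 µM reaching about 50%, limit read from the data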;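 note: inhibitors lower the FRET ratio by blocking Runt binding to CBFb-SMMHC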
Target sequence (Q01196 whole entry, looked up, the tested form may be a part): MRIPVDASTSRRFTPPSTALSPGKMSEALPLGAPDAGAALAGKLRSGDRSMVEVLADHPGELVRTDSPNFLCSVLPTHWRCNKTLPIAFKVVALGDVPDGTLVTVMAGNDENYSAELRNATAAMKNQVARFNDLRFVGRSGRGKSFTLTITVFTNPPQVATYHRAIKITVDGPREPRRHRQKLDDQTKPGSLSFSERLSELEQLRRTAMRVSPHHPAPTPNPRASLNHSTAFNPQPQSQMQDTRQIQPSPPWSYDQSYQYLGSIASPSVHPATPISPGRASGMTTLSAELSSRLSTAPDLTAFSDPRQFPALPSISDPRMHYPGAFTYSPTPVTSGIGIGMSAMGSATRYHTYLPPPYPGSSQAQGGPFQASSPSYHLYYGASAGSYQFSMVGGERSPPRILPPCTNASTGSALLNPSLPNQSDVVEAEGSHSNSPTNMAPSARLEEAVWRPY
Target sequence (Q13951 whole entry, looked up, the tested form may be a part): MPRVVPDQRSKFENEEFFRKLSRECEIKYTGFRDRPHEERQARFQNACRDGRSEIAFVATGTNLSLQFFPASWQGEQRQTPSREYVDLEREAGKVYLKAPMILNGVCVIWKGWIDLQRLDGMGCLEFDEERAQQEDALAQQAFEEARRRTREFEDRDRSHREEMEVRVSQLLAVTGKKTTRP
Runt-CBFb FRET – inhibitors of human RUNX1 Runt domain binding to CBFb; Q01196+Q13951; Cerulean-Runt/Venus-CBFb FRET ratio 530/480, 1 h; inhibition, % at 20 µM; 0.46% of 220,000 active; AID 1496;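 active = inhibition over about 50% at 20 µM in the single-dose screen, limit read from the data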
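Schedule: protein complex preformed 1 h, compound exposure 1 h, room temperature, dark; test system: Cerulean-labeled Runt domain protein; amount: 100 nM per protein; buffer or medium: Tris 50 mM pH 7.5, KCl, K2SO4, 0.01% BSA; read-out: loss of energy transfer signal; detection: FRET fluorescence; controls: 5 µM unlabeled CBFb as full-inhibition high control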
Hck-Nef inh – inhibitors of human Hck kinase activated by Nef; inhibition, % at 20 µM; 0.68% of 220,000 active; P08631; AID 463187; Recombinant Hck-YEEI plus Nef, Z-Lyte FRET kinase assay;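 active = Hck-Nef kinase inhibition above about 50%, limit read from the data; inactive = inhibition below that limit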
YIC counter – counter-screen for RanGTP-importin-beta inhibitors: YIC FRET probe | IC50, µM | shares compounds with RanGTP-Impb inh | Purified YIC probe, intramolecular FRET ratio YFP/CFP | AID 435026 | 40% of 1,000 active;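 active = fitted half-maximal inhibitory concentration no more than tenfold above the top dose tested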
Numbers stand for hits.

`COc1ccccc1C(=O)Nc1ccc(S(=O)(=O)Nc2cnc3ccccc3n2)cc1` gave RanGTP-Impb inh inactive.
`O=C1CCC2S/C(=C/Nc3ccc(C(F)(F)F)cc3)C(=O)N12` (centres undefined) gave RanGTP-Impb inh inactive, Runt-SMMHC FRET inactive, Runt-CBFb FRET inactive and Hck-Nef inh inactive.
Cc1cc([N+](=O)[O-])nn1CC(=O)NCc1ccco1 was read as RanGTP-Impb inh inactive, Runt-SMMHC FRET inactive, Runt-CBFb FRET inactive and Hck-Nef inh inactive.
Screening O=C(COC(=O)c1cccc(N2C(=O)c3ccccc3C2=O)c1)Nc1ccccc1 returned RanGTP-Impb inh inactive, Runt-SMMHC FRET inactive, Runt-CBFb FRET inactive and Hck-Nef inh inactive.
Cc1ccc(N(Cc2cc3ccc(C)cc3[nH]c2=O)S(C)(=O)=O)c(C)c1 was read as RanGTP-Impb inh inconclusive, Runt-SMMHC FRET inactive, Runt-CBFb FRET inactive and Hck-Nef inh inactive.
`CCCCc1cc(-c2n[nH]c(=S)o2)c2ccccc2n1` gave RanGTP-Impb inh 20 and YIC counter inactive.
`COc1ccc(NC(=O)CN2C(=O)CSC(C)C2=O)cc1` (centres undefined) gave RanGTP-Impb inh inactive, Runt-SMMHC FRET inactive, Runt-CBFb FRET inactive and Hck-Nef inh inactive.
Screening CCCN(CCO)Cc1cccc(Br)c1 returned RanGTP-Impb inh 20, Runt-SMMHC FRET inactive, Runt-CBFb FRET inactive, Hck-Nef inh inactive and YIC counter inactive.
Screening COC(=O)C1=C(O)/C(=C\c2cc(C)n(-c3ccccc3C)c2C)N=C1C returned RanGTP-Impb inh 20, Runt-SMMHC FRET inactive, Runt-CBFb FRET inactive, Hck-Nef inh inactive and YIC counter 44.
C/C(N)=C(/C#N)C(=O)COc1ncnc2ccccc12 was read as RanGTP-Impb inh 22, Hck-Nef inh inactive and YIC counter inactive.
Screening COC(=O)Cc1c(C)c2ccc(O)c(CNCc3ccc(OC)c(OC)c3)c2oc1=O returned RanGTP-Impb inh 33 and YIC counter 7.3.
`Cc1ccc(C(=O)O)cc1-c1ccc(C=C2C(=O)c3ccccc3C2=O)o1` gave RanGTP-Impb inh inactive, Runt-SMMHC FRET inactive, Runt-CBFb FRET inactive and Hck-Nef inh inactive.
`CC(C)Sc1nnc(CNC(=O)C23CC4CC(CC(C4)C2)C3)n1C1CCCCC1` gave RanGTP-Impb inh 20, Runt-SMMHC FRET inactive, Runt-CBFb FRET inactive, Hck-Nef inh inactive and YIC counter inactive.
`Cc1cccc(C)c1NS(=O)(=O)c1ccc(OCCNS(C)(=O)=O)cc1` gave RanGTP-Impb inh inactive, Runt-SMMHC FRET inactive, Runt-CBFb FRET inactive and Hck-Nef inh inactive.
`Cc1onc(-c2ccccc2)c1C(=O)Nc1cccc2nsnc12` gave RanGTP-Impb inh 22, Runt-SMMHC FRET inactive, Runt-CBFb FRET inactive, Hck-Nef inh inactive and YIC counter 37.
Screening Cc1ccc(-c2nc3cc(N)ccc3o2)cc1 returned RanGTP-Impb inh 21, Runt-SMMHC FRET inactive, Runt-CBFb FRET inactive, Hck-Nef inh inactive and YIC counter inactive.
Screening O=C(CCN1C(=O)COc2ccccc21)N1CCCCC1 returned RanGTP-Impb inh 24, Runt-SMMHC FRET inactive, Runt-CBFb FRET inactive, Hck-Nef inh inactive and YIC counter inactive.
For COc1ccc(CN2CCC(n3nccc3NC(=O)C3CCCC3)CC2)cc1 the results were RanGTP-Impb inh inactive.
Cn1c(C(=O)N2CCOCC2)cc2c(=O)n3ccccc3nc21 was read as RanGTP-Impb inh inactive.
Screening Clc1ccc(/C=C\c2nccc3c2[nH]c2ccccc23)cc1 returned RanGTP-Impb inh 28, Runt-SMMHC FRET inactive, Runt-CBFb FRET inactive, Hck-Nef inh inactive and YIC counter 8.6.
Screening CC1(C)CC(=O)C2=C(C1)Nc1ccccc1S2 returned RanGTP-Impb inh inactive, Runt-SMMHC FRET inactive, Runt-CBFb FRET inactive and Hck-Nef inh inactive.
For CCc1noc(C)c1C(=O)Nc1ccc(F)c(F)c1F the results were RanGTP-Impb inh inactive.
Screening COc1c2ccoc2c(OC[C@@H](O)C(C)(C)O)c2oc(=O)ccc12 returned RanGTP-Impb inh inactive, Runt-SMMHC FRET inactive, Runt-CBFb FRET inactive and Hck-Nef inh inactive.
Screening CCOC(=O)/C(C#N)=C/c1ccc(N2CCN(C)CC2)cc1 returned RanGTP-Impb inh 20, Runt-SMMHC FRET inactive, Runt-CBFb FRET inactive, Hck-Nef inh inactive and YIC counter 16.
For Cc1cccc(N2CCN(C(=O)C3COc4ccccc4O3)CC2)c1C (centres undefined) the results were RanGTP-Impb inh 26, Runt-SMMHC FRET inactive, Runt-CBFb FRET inactive, Hck-Nef inh inactive and YIC counter inactive.
Screening CC1(C)CC(=O)C/C(=N\NC(=O)Cc2ccccc2)C1 returned RanGTP-Impb inh 26, Runt-SMMHC FRET inactive, Runt-CBFb FRET inactive, Hck-Nef inh inactive and YIC counter inactive.
COC(=O)C1=CN(Cc2ccc(OC)cc2)C=C(C(=O)OC)C1c1cc(OC)c(OC)c(OC)c1 was read as RanGTP-Impb inh inactive.
For Cc1ccc(NC(=O)Cn2nc(C(F)(F)F)c3c2CCC3)cc1 the results were RanGTP-Impb inh 22, Runt-SMMHC FRET inactive, Runt-CBFb FRET inactive, Hck-Nef inh inactive and YIC counter inactive.
For CC(C)c1ccccc1NC(=O)C1C2C=CC(C2)C1C(=O)O (centres undefined) the results were RanGTP-Impb inh 24 and YIC counter inactive.
For O=C(Nc1nccs1)c1cc2c(s1)-c1ccccc1OC2 the results were RanGTP-Impb inh inactive, Runt-SMMHC FRET inactive, Runt-CBFb FRET inactive and Hck-Nef inh inactive.
C=CCNc1sc(C(=O)c2ccc(Br)s2)c(N)c1C#N was read as RanGTP-Impb inh 19, Runt-SMMHC FRET inactive, Runt-CBFb FRET inactive, Hck-Nef inh inactive and YIC counter 5.6.
Screening COc1ccc(N(C(=O)c2snc(C(N)=O)c2N)C(C(=O)NC2CCCC2)c2cc(OC)ccc2OC)cc1 (centres undefined) returned RanGTP-Impb inh inactive.
Screening Cc1c(N=Cc2c(O)n(Cc3ccco3)c(=O)c3ccccc23)c(=O)n(-c2ccccc2)n1C returned RanGTP-Impb inh 22, Runt-SMMHC FRET inactive, Runt-CBFb FRET inactive, Hck-Nef inh inactive and YIC counter 23.
O=C(COC(=O)CSCC(=O)N1CCCCC1)Nc1ccc(Cl)cc1 was read as RanGTP-Impb inh 28, Runt-SMMHC FRET inactive, Runt-CBFb FRET inactive, Hck-Nef inh inactive and YIC counter inactive.
`C=CCn1c(SCCOc2ccc(OC)cc2)nnc1C(CO)NC(=O)c1ccc(OC)cc1` (centres undefined) gave RanGTP-Impb inh 19, Runt-SMMHC FRET inactive, Runt-CBFb FRET inactive, Hck-Nef inh inactive and YIC counter inactive.
`CCOC(=O)C1(Cc2cccc(OC)c2)CCN(CC2CC=CCC2)CC1` (centres undefined) gave RanGTP-Impb inh inactive, Runt-SMMHC FRET inactive, Runt-CBFb FRET inactive and Hck-Nef inh inactive.
Cc1nc(C(F)(F)F)c(C(=O)N/N=C(\N)c2cccnc2)s1 was read as RanGTP-Impb inh inactive, Runt-SMMHC FRET inactive, Runt-CBFb FRET inactive and Hck-Nef inh inactive.
`COc1cc(CN2CCN(C(=O)c3ccccc3F)CC2)cc(OC)c1OC` gave RanGTP-Impb inh inactive.
O=c1nc(-c2ccccc2Cl)c2cc(F)ccc2[nH]1 was read as RanGTP-Impb inh 25 and YIC counter inactive.
CCc1ccccc1-n1ncc(C(=O)Nc2ccccc2OC)c1C was read as RanGTP-Impb inh inactive.
NC(=O)N/N=C/c1ccccc1OC(=O)c1cc2ccccc2oc1=O was read as RanGTP-Impb inh 18 and YIC counter inactive.
